Screens deposited in PubChem by Sanford-Burnham Center for Chemical Genomics.
This is a sample that favours compounds with a hit; in the whole collection about 3% have one here.
UBC13 inh – blocks human UBC13 polyubiquitin chain formation | hit rate 0.47% among 330,000 | TR-FRET | AID 485273 | inhibition, % at 20 µM; in the data active = inhibition above about 45%, passing the limit was not always enough
Target sequence (P61088 whole entry, looked up): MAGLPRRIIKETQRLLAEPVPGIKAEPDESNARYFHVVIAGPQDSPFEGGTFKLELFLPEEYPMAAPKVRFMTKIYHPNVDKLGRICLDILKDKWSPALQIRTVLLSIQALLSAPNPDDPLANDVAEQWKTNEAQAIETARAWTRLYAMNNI
SENP8 block-1 – inhibitors of human SENP8 protease; Q96LD8; purified SENP8, Z-RLRGG-aminoluciferin cleavage, luminescence; inhibition, % at 10 µM; hit rate 1.2% among 330,000; AID 2540; in the data active = inhibition above about 50%
SENP8 block-2 – SENP8 (human) protease inhibition. hit rate 0.64% among 360,000. recombinant SENP8, Nedd8 substrate fluorescence. AID 602440. inhibition, % at 20 µM; in the data active = inhibition mostly above about 40%, no sharp cut-off; inactive = mostly below about 27%
Apaf1 inhib – inhibitors of human Apaf-1 apoptosome; inhibition, % at 20 µM; AID 489030; reconstituted apoptosome caspase-3 activity, DEVD-Rh110 fluorescence; hit rate 0.71% among 330,000; O14727; active = inhibition of at least 40% at 20 µM
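System: Apoptosome proteins | Medium: Hepes pH 7.5 with detergent and BSA | Also added: Cytochrome c trigger plus (Z-DEVD)2-Rh110 caspase-3 substrate | Incubation: 30 min compound preincubation, 50 min activation, room temperature | Detection: Rhodamine 110 fluorescence at Ex 480/Em 540 nm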
SENP6 inh – inhibitors of human SENP6 protease. hit rate 1.8% among 330,000. inhibition, % at 10 µM. Recombinant SENP6 catalytic domain, aminoluciferin luminescence. Q9GZR1;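 active = inhibition above about 50% at the single tested dose, limit read from the data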
SENP7 block – inhibitors of human SENP7 protease. Q9BQF6. recombinant SENP7, Z-RLRGG-aminoluciferin luminescence, 40 min. inhibition, % at 5 µM. hit rate 1.5% among 330,000. AID 434973;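 active = inhibition above about 50% at the single test dose, limit read from the data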
SENP8 conf-1 – confirmation of human SENP8 protease inhibitors | inhibition, % at 12.5 µM | AID 488912 | Recombinant SENP8, Z-RLRGG-aminoluciferin luminescence, 60 min | shares compounds with SENP7 block | hit rate 40% among 6,200;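 active = mean inhibition across replicates above about 50%, limit read from the data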
SENP6 conf – confirmation of human SENP6 protease inhibitors. shares compounds with SENP7 block. recombinant SENP6, Z-RLRGG-aminoluciferin luminescence. inhibition, % at 12.5 µM. hit rate 58% among 6,200. AID 488915
SENP7 confirm – confirmation of human SENP7 protease inhibitors; recombinant SENP7, Z-RLRGG-aminoluciferin luminescence, 40 min; inhibition, % at 12.5 µM; shares compounds with SENP7 block; hit rate 69% among 6,200
Casp3 SENP sel – selectivity test for SENP inhibitors: human caspase-3 inhibition. shares compounds with SENP7 block. purified caspase-3, Z-DEVD-aminoluciferin luminescence, 60 min. inhibition, % at 12.5 µM. hit rate 60% among 6,200. AID 488918;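 active = mean inhibition above about 50%, limit read from the data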
SENP luc ctr – counter-screen for SENP inhibitors: luminescence interference; shares compounds with SENP7 block; Pre-incubated SENP8/Z-RLRGG-aminoluciferin, luciferase luminescence interference; inhibition, % at 12.5 µM; hit rate 39% among 6,200; AID 488919;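 active = mean inhibition above about 50% when retested at one dose, limit read from the data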
Casp3 UBC13 ctr – caspase-3 inhibition (UBC13 counter-screen) | AID 488856 | hit rate 4% among 1,400 | inhibition, % at 20 µM | shares compounds with UBC13 inh | Recombinant caspase-3, Caspase-Glo 3/7 luminescence, 60 min;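 active = mean inhibition across replicates above about 26%, limit read from the data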
Target sequence (P42574 whole entry, looked up): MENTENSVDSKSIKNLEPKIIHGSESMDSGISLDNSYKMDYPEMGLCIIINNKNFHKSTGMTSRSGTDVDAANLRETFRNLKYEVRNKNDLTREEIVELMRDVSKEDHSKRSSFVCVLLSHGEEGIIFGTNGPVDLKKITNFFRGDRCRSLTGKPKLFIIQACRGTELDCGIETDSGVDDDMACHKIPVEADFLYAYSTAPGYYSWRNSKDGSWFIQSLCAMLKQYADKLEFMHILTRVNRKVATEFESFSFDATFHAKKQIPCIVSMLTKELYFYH
UBC13 conf – confirmation of human UBC13 polyubiquitin inhibitors; shares compounds with UBC13 inh; UBC13 polyubiquitination, TR-FRET, biochemical; inhibition, % at 10 µM; hit rate 68% among 1,400; AID 488859; in the data active = inhibition above about 45%
Apaf-1 inh conf2 – confirmation of Apaf-1 inhibitors; inhibition, % at 20 µM; shares compounds with Apaf1 inhib; hit rate 25% among 1,800; reconstituted apoptosome, caspase-3 DEVD-Rh110 fluorescence;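 active = mean inhibition of at least 40% at 20 µM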
Rh110 interf inh – counter-screen for Apaf-1 inhibitors: fluorescence interference; 1,800 tested, under 10 active; Rh110 fluorescence interference, quenched caspase reaction; activation (fluorescence interference), % at 20 µM; shares compounds with Apaf1 inhib;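 active = signal rise of 40% or more at 20 µM, treated as a fluorescence artifact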
SENP8 conf-2 – confirmation of human SENP8 protease inhibitors; inhibition, % at 25 µM; hit rate 15% among 1,400; purified SENP8, Nedd8-AMC/pro-Nedd8 cleavage fluorescence, 30 min; shares compounds with SENP8 block-2; in the data active = inhibition mostly above about 39%, no sharp cut-off; inactive = mostly below about 34%
Hits are given with their value.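 Rule for the calls, unless noted: active = mean inhibition above about 50% in the one-dose retest (limit read from the data); inactive = the rest.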

`CC(C)CCNC(=O)c1c(N)n(Cc2ccc3c(c2)OCO3)c2nc3ccccc3nc12` gave UBC13 inh inactive, SENP8 block-1 82, SENP8 block-2 inactive, Apaf1 inhib 90, SENP6 inh 72, SENP7 block 58, SENP8 conf-1 inactive, SENP6 conf inactive, SENP7 confirm inactive, Casp3 SENP sel inactive, SENP luc ctr inactive, Apaf-1 inh conf2 inactive and Rh110 interf inh inactive.
`CCCCOC1OCN(C2CCCCC2)CC1(C)C` (centres undefined) gave SENP8 block-2 inactive.
`CCN(CC)CCCNC(=O)c1c(O)c2ccccc2n(Cc2ccccc2)c1=O` gave UBC13 inh 53, SENP8 block-1 inactive, SENP8 block-2 inactive, Apaf1 inhib inactive, SENP6 inh inactive, SENP7 block inactive, Casp3 UBC13 ctr inactive and UBC13 conf 74.
For CC[C@@H](CO)NC(=O)[C@@H]1C=C2c3cccc4[nH]cc(c34)C[C@H]2N(C)C1 the results were SENP8 block-2 inactive.
Screening O=C(C(=O)N1CCOCC1)c1cn(Cc2ccc(F)cc2)c2ccccc12 returned UBC13 inh 45, SENP8 block-1 inactive, SENP8 block-2 inactive, Apaf1 inhib inactive, SENP6 inh inactive, SENP7 block inactive, Casp3 UBC13 ctr inactive and UBC13 conf inactive.
O=[N+]([O-])c1ccc(NC2CCN(Cc3ccccc3)CC2)c2ccncc12 was read as UBC13 inh inactive, SENP8 block-1 inactive, SENP8 block-2 40, Apaf1 inhib 74, SENP6 inh 66, SENP7 block inactive, SENP8 conf-1 inactive, SENP6 conf inactive, SENP7 confirm inactive, Casp3 SENP sel inactive, SENP luc ctr inactive, Apaf-1 inh conf2 inactive, Rh110 interf inh inactive and SENP8 conf-2 inactive.
COc1ccc(Cn2c(N)c(C(=O)NCc3ccco3)c3nc4ccccc4nc32)cc1OC was read as UBC13 inh inactive, SENP8 block-1 52, SENP8 block-2 inactive, Apaf1 inhib 66, SENP6 inh 74, SENP7 block inactive, SENP8 conf-1 inactive, SENP6 conf inactive, SENP7 confirm inactive, Casp3 SENP sel inactive, SENP luc ctr inactive, Apaf-1 inh conf2 inactive and Rh110 interf inh inactive.
CC12CNCC(C)(CNC1)C2O (centres undefined) was read as UBC13 inh 57, SENP8 block-1 inactive, SENP8 block-2 inactive, Apaf1 inhib inactive, SENP6 inh inactive, SENP7 block inactive, Casp3 UBC13 ctr inactive and UBC13 conf inactive.
Screening COc1ccc(-n2nnnc2C(CCc2ccccc2)N2CCC(n3c(=O)[nH]c4ccccc43)CC2)cc1 (centres undefined) returned SENP8 block-2 inactive.
